# Results taken from ChEMBL document CHEMBL1157848, “Derivatives of benzimidazole pharmacophore: synthesis, anticonvulsant, antidiabetic and DNA cleavage studies” (2010).
# The source made the active and inactive calls. The calls are words filed in the database; no cut-off is given here.
# Key:
# Rattus norvegicus [1] = assay: Anticonvulsant activity in Wistar albino rat assessed as time spent on tonic extensor phase at 75 mg/kg by MES test (RVb = 11 +/- 0.57 sec); format: functional
# Method in brief: (§1)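 Maximal electroshock (MES) convulsion model in rats. Duration in seconds of the flexion, extensor, clonus and stupor phases was recorded, along with recovery or death. The vehicle control was 1% w/w gum acacia and phenytoin was the reference. Data are mean ± SEM, with P < 0.05 taken as significant.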
# Rattus norvegicus [2] = assay: Anticonvulsant activity in Wistar albino rat assessed as time spent on stupor phase at 75 mg/kg by MES test (RVb = 218.33 +/- 5.80 sec); format: functional; method in brief: as §1
# Rattus norvegicus [3] = assay: Anticonvulsant activity in Wistar albino rat assessed as time spent on clonic convulsions phase at 75 mg/kg by MES test (RVb = 16.80 +/-2.50 sec); format: functional; method in brief: as §1
# Rattus norvegicus [4] = assay: Anticonvulsant activity in Wistar albino rat assessed as time spent on tonic flexion phase at 75 mg/kg by MES test (RVb = 3.12 +/- 0.31 sec); format: functional; method in brief: as §1
# Rattus norvegicus [5] = assay: Antidiabetic activity in Wistar albino rat assessed as reduction of fasting blood glucose level administered qd for 9 days by oral glucose tolerance test (RVb = 83.33 +/- 1.54 mg/dl); format: functional
# Rattus norvegicus [6] = assay: Antidiabetic activity in Wistar albino rat assessed as reduction of blood glucose level administered qd for 9 days measured after 30 mins last post dose by oral glucose tolerance test (RVb = 183.2 +/- 3.68 mg/dl); format: functional
# Rattus norvegicus [7] = assay: Antidiabetic activity in Wistar albino rat assessed as reduction of blood glucose level administered qd for 9 days by glucose oxidation method (RVb = […] +/- […] mg/dl); format: functional
# Rattus norvegicus [8] = assay: Antidiabetic activity in Wistar albino rat assessed as reduction of blood glucose level administered qd for 9 days measured after 90 mins last post dose by oral glucose tolerance test (RVb = 135.7 +/- 2.9 mg/dl); format: functional
# Rattus norvegicus [9] = assay: Anticonvulsant activity in Wistar albino rat assessed as time spent on tonic flexion phase at 60 mg/kg by MES test (RVb = 3.12 +/- 0.31 sec); format: functional; method in brief: as §1
# Rattus norvegicus [10] = assay: Anticonvulsant activity in Wistar albino rat assessed as time spent on stupor phase at 60 mg/kg by MES test (RVb = 218.33 +/- 5.80 sec); format: functional; method in brief: as §1
# Rattus norvegicus [11] = assay: Anticonvulsant activity in Wistar albino rat assessed as time spent on tonic extensor phase at 60 mg/kg by MES test (RVb = 11 +/- 0.57 sec); format: functional; method in brief: as §1
# Rattus norvegicus [12] = assay: Anticonvulsant activity in Wistar albino rat assessed as time spent on clonic convulsions phase at 60 mg/kg by MES test (RVb = 16.80 +/- 2.50 sec); format: functional; method in brief: as §1
# Nucleic Acid = assay: Induction of Escherichia coli DNA cleavage at 25 mg after 2 hrs using ethidium bromide staining by agarose gel electrophoresis methos; format: nucleic-acid assay
# Method in brief: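 Genomic DNA came from E. coli grown 24 h at 37 °C in nutrient broth. It was extracted by SDS/EDTA lysis, phenol then chloroform–isoamyl alcohol, and ethanol precipitation, and dissolved in TAE. Samples were incubated with the DNA 2 h at 37 °C, mixed 1:1 with bromophenol blue, and run on agarose in TAE at 50 V alongside a DNA marker. Gels were ethidium bromide stained 10–15 min and cleavage judged visually.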
# Rattus norvegicus [13] = assay: Anticonvulsant activity in Wistar albino rat assessed as time spent on stupor phase at 80 mg/kg by MES test (RVb = 218.33 +/- 5.80 sec); format: functional; method in brief: as §1
# Rattus norvegicus [14] = assay: Anticonvulsant activity in Wistar albino rat assessed as time spent on clonic convulsions phase at 80 mg/kg by MES test (RVb = 16.80 +/- 2.50 sec); format: functional; method in brief: as §1
# Rattus norvegicus [15] = assay: Anticonvulsant activity in Wistar albino rat assessed as time spent on tonic extensor phase at 80 mg/kg by MES test (RVb = 11 +/- 0.57 sec); format: functional; method in brief: as §1
# Rattus norvegicus [16] = assay: Anticonvulsant activity in Wistar albino rat assessed as time spent on tonic flexion phase at 80 mg/kg by MES test (RVb = 3.12 +/- 0.31 sec); format: functional; method in brief: as §1
# Rattus norvegicus [17] = assay: Anticonvulsant activity in Wistar albino rat assessed as time spent on tonic extensor phase at 20 mg/kg by MES test (RVb = 11 +/- 0.57 sec); format: functional; method in brief: as §1
# Rattus norvegicus [18] = assay: Anticonvulsant activity in Wistar albino rat assessed as time spent on stupor phase at 20 mg/kg by MES test (RVb = 218.33 +/- 5.80 sec); format: functional; method in brief: as §1
# Rattus norvegicus [19] = assay: Anticonvulsant activity in Wistar albino rat assessed as time spent on tonic flexion phase at 20 mg/kg by MES test (RVb = 3.12 +/- 0.31 sec); format: functional; method in brief: as §1
# Rattus norvegicus [20] = assay: Anticonvulsant activity in Wistar albino rat assessed as time spent on clonic convulsions phase at 20 mg/kg by MES test (RVb = 16.80 +/- 2.50 sec); format: functional; method in brief: as §1
# Rattus norvegicus [21] = assay: Anticonvulsant activity in Wistar albino rat assessed as time spent on stupor phase at 70 mg/kg by MES test (RVb = 218.33 +/- 5.80 sec); format: functional; method in brief: as §1
# Rattus norvegicus [22] = assay: Anticonvulsant activity in Wistar albino rat assessed as time spent on tonic extensor phase at 70 mg/kg by MES test (RVb = 11 +/- 0.57 sec); format: functional; method in brief: as §1
# Rattus norvegicus [23] = assay: Anticonvulsant activity in Wistar albino rat assessed as time spent on tonic flexion phase at 70 mg/kg by MES test (RVb = 3.12 +/- 0.31 sec); format: functional; method in brief: as §1
# Rattus norvegicus [24] = assay: Anticonvulsant activity in Wistar albino rat assessed as time spent on clonic convulsions phase at 70 mg/kg by MES test (RVb = 16.80 +/- 2.50 sec); format: functional; method in brief: as §1
smiles,measurement,setting,value
O=C(CSc1nc2ccccc2[nH]1)NN1C(=O)CSC1c1ccc(Cl)cc1 (stereo not drawn),Time,Rattus norvegicus [1],12.1 s
same,Time,Rattus norvegicus [2],215.5 s
same,Time,Rattus norvegicus [3],1.36 s
same,Time,Rattus norvegicus [4],4.56 s
Oc1cc(-c2nnc(CSc3nc4ccccc4[nH]3)o2)cc(O)c1O,Activity,Rattus norvegicus [5],73.33 mg/dL
same,Activity,Rattus norvegicus [6],174.2 mg/dL
same,Activity,Rattus norvegicus [7],386.4 mg/dL
same,Activity,Rattus norvegicus [8],110 mg/dL
Nc1ccc(C2SCC(=O)N2NC(=O)CSc2nc3ccccc3[nH]2)cc1 (stereo not drawn),Time,Rattus norvegicus [9],3.15 s
same,Time,Rattus norvegicus [10],210.5 s
same,Time,Rattus norvegicus [11],5.66 s
same,Time,Rattus norvegicus [12],15.4 s
O=C1NC(=O)C(=O)C(=O)N1 [ALLOXAN],Activity,Rattus norvegicus [7],339.8 mg/dL
Oc1ccc(-c2nnc(CSc3nc4ccccc4[nH]3)o2)cc1,Activity,Rattus norvegicus [5],80.83 mg/dL
same,Activity,Rattus norvegicus [6],167.5 mg/dL
same,Activity,Nucleic Acid,inactive
same,Activity,Rattus norvegicus [7],166.2 mg/dL
same,Activity,Rattus norvegicus [8],125 mg/dL
O=C(CSc1nc2ccccc2[nH]1)NN1C(=O)CSC1c1ccccc1 (stereo not drawn),Time,Rattus norvegicus [13],192.5 s
same,Time,Rattus norvegicus [14],1.2 s
same,Time,Rattus norvegicus [15],9.2 s
same,Time,Rattus norvegicus [16],3.2 s
O=C(CSc1nc2ccccc2[nH]1)NN1C(=O)CSC1c1c(O)ccc2ccccc12 (stereo not drawn),Time,Rattus norvegicus [9],3.08 s
same,Time,Rattus norvegicus [10],172.5 s
same,Time,Rattus norvegicus [11],3.98 s
same,Time,Rattus norvegicus [12],1.8 s
O=[N+]([O-])c1ccc(-c2nnc(CSc3nc4ccccc4[nH]3)o2)cc1,Activity,Rattus norvegicus [5],78.33 mg/dL
same,Activity,Rattus norvegicus [6],154.5 mg/dL
same,Activity,Rattus norvegicus [7],158.7 mg/dL
same,Activity,Rattus norvegicus [8],110 mg/dL
Nc1ccc(-c2nnc(CSc3nc4ccccc4[nH]3)o2)cc1,Activity,Rattus norvegicus [5],80.85 mg/dL
same,Activity,Rattus norvegicus [6],155.5 mg/dL
same,Activity,Rattus norvegicus [7],335.5 mg/dL
same,Activity,Rattus norvegicus [8],106.5 mg/dL
O=C1NC(=O)C(c2ccccc2)(c2ccccc2)N1 [PHENYTOIN],Time,Rattus norvegicus [17],0 s
same,Time,Rattus norvegicus [18],158.6 s
same,Time,Rattus norvegicus [19],2.87 s
same,Time,Rattus norvegicus [20],4.9 s
O=C(CSc1nc2ccccc2[nH]1)NN1C(=O)CSC1c1ccc(O)cc1 (stereo not drawn),Time,Rattus norvegicus [21],202.1 s
same,Time,Rattus norvegicus [22],3.73 s
same,Time,Rattus norvegicus [23],3.96 s
same,Activity,Nucleic Acid,Active
same,Time,Rattus norvegicus [24],1.02 s
